Assay outcomes deposited in PubChem by The Scripps Research Institute Molecular Screening Center.
Sampled rows, rich in hits. Any-hit rate of the full collection: about 4.6%.
OX1R antag-1: antagonists of human orexin 1 receptor (OX1R); OX1R-expressing cells, FRET antagonist read-out; O43613; inhibition, % at 6.6 µM; hit rate 1.8% among 330,000; in the data active = inhibition mostly above about 38%, no sharp cut-off; inactive = mostly below about 40%;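 also: 0% = agonist challenge alone and 100% = reference antagonist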
GPR7 antag: blocks human GPR7 receptor signaling | P48145 | GPR7-expressing cells, fluorescence antagonist assay | inhibition, % at 4.4 µM | hit rate 1.1% among 290,000; in the data active = inhibition above about 16%, passing the limit was not always enough;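 also: cells stimulated with the agonist NPW; 0% = agonist with vehicle and 100% = vehicle without agonist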
TAAR1 ag: agonists of human TAAR1; Q96RJ0; CHO RD-HGA16 TAAR1, Fluo-8 calcium fluorescence; vehicle wells 0%, saturating PEA agonist 100%; activation, % at 3 µM; hit rate 0.99% among 360,000; AID 624467;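 active = activation above the mean activation of all test compounds in the run plus 3 SD, cut at about 38% in these data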
Target sequence (Q96RJ0 whole entry, looked up): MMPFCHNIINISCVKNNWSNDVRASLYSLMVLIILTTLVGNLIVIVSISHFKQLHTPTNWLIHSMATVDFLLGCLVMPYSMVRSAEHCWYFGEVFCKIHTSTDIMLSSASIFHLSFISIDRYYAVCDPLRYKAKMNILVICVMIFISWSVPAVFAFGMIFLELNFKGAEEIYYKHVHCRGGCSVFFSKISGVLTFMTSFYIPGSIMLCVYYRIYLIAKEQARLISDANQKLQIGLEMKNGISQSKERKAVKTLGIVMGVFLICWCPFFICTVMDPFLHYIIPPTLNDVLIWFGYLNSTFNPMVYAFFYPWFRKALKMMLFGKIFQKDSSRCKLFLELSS
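System: CHO RD-HGA16 cells carrying human TAAR1 plus Gα16; Incubation: 17-24 h seeding, 75 min 37 °C dye, 30 min RT; Measured by: Fluo-8 fluorescence, 5 s baseline then 140 s kinetic read; Control set: DMSO and PEA EC100; Replication: single well for each compound.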
TAAR1 antag: antagonists of human TAAR1; CHO RD-HGA16 TAAR1, Fluo-8 calcium fluorescence, antagonist; inhibition, % at 3 µM; hit rate 1.5% among 360,000; AID 624466;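 active = inhibition above a per-plate cutoff, the mean inhibition of test compounds on that plate plus 3 SD, cut at about 49% in these data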;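 also: 0% = DMSO plus EC80 beta-PEA response and 100% = DMSO alone without agonist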
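Assay system: RD-HGA16 CHO cells with stable hTAAR1 and Gα16 / Reagent: EC80 β-phenethylamine stimulus / Doses: 3 µM, single point / Timing: dye loading 75 min at 37 °C, then 30 min room temperature / Measured by: Fluo-8 intracellular calcium dye fluorescence, real-time kinetic reads / Controls: vehicle wells and EC80 agonist wells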
OX1R antag-2: blocks the human orexin 1 receptor; O43613; CHO/OX1R cells, Fluo-8 calcium fluorescence, orexin A; inhibition, % at 5 µM; hit rate 0.43% among 330,000; AID 434989;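 active = inhibition above its plate's threshold, mean inhibition of all tested compounds on the plate plus 3 SD, cut at about 37% in these data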;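 also: 0% = orexin A challenge wells and 100% = SB-334867-A antagonist wells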
CHO parental Ca: counter-screen: ATP calcium response change in parental CHO cells; parental CHO-K1, ATP-induced calcium, Fluo-8 fluorescence; inhibition, % at 5.6 µM; hit rate 0.63% among 330,000; AID 463079;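 active = inhibition above that plate's mean sample inhibition plus 3 SD, cut at about 26% in these data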;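 also: 0% = ATP-challenged DMSO wells and 100% = DMSO wells without ATP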
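test system = CHO parental line | reagent = ATP stimulus | measured by = intracellular calcium via Fluo-8 no-wash fluorescent dye | control set = ATP and no-ATP DMSO wells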
nonsel antag count: nonselective antagonism, TAAR1 counter-screen; shares compounds with TAAR1 antag; counterscreen cell line, calcium fluorescence, antagonist mode; inhibition, % at 3 µM; hit rate 77% among 2,400; in the data active = inhibition above about 22%;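 also: CHO-Ga16 host cells stimulated with ATP at an EC80 level; 0% = agonist EC80 plus vehicle and 100% = vehicle without agonist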
TAAR1 antag conf: confirmation of human TAAR1 antagonists | shares compounds with TAAR1 antag | TAAR1-expressing cells, fluorescence antagonist read-out | inhibition, % at 3 µM | hit rate 40% among 2,400 | AID 651785; in the data active = inhibition above about 49%;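 also: CHO-Ga16 host cells challenged with agonist PEA near its EC80; 0% = agonist at EC80 plus vehicle and 100% = vehicle with no agonist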
Ga16 nonsel ag: nonselective Ga16 agonism, counter-screen; shares compounds with TAAR1 antag; Ga16-expressing cells, calcium fluorescence, agonist counterscreen; activation, % at 3 µM; hit rate 18% among 2,400; in the data active = activation above about 12%;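 also: 0% = vehicle wells and 100% = saturating stimulus response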
TAAR1 ag count: TAAR1 agonism, antagonist counter-screen | shares compounds with TAAR1 antag | hTAAR1 cell line, fluorescence activation, agonist mode | activation, % at 3 µM | hit rate 2% among 2,400; in the data active = activation above about 37%;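 also: CHO cells stably expressing TAAR1 with calcium dye readout; 0% = DMSO vehicle and 100% = full agonist response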
The depositor's hits bear a star; / = no result given.

SMILES	OX1R antag-1	GPR7 antag	TAAR1 ag	TAAR1 antag	OX1R antag-2	CHO parental Ca	nonsel antag count	TAAR1 antag conf	Ga16 nonsel ag	TAAR1 ag count
CC1(C(=O)NNC(=O)c2cccc([N+](=O)[O-])c2)CC1Br (centres undefined)	/	/	26	-18	/	/	/	/	/	/
CCOc1cc(N2CCOCC2)c(OCC)cc1NC(=O)CSc1nnc(N)s1	9	/	-2	100*	-22	-16	7	-4	4	4
Nc1ccn([C@@H]2O[C@H](C(=O)N[C@H](Cc3ccccc3)C(=O)N3CCN(C(=O)N4CCOCC4)CC3)[C@@H](O)[C@H]2O)c(=O)n1	/	/	0	-2	/	/	/	/	/	/
Cc1nn2c(C)c(C(=O)Nc3ccccc3)cnc2c1-c1ccccc1	5	-16	14	58*	-35	-10	25*	42	10	8
O=C(NCCN1CCOCC1)c1ccc(=O)n(Cc2ccc(Cl)cc2)c1	18	-1	7	105*	-14	-10	12	15	0	-2
Cc1cccc(NC(=O)NCC2CCN(c3ccc(S(=O)(=O)N4CCOCC4)cc3)CC2)c1	12	-12	-1	13	-24	-4	/	/	/	/
COC(=O)c1ccc(NC(=O)c2ccc(OC(C)=O)c(OC)c2)cc1	25	-5	3	11	-8	-2	/	/	/	/
COc1ccc(-c2cn(Cc3ccc4ccccc4c3)nn2)cc1	16	-1	30	106*	0	20	46*	81*	10	14
COc1ccccc1CCNC(=O)C(=O)NCC1OCCN1C(=O)c1ccc(Cl)cc1 (centres undefined)	18	-5	31	15	-28	-20	/	/	/	/
COc1ccc(C(=O)/C=C/c2ccc(OCc3ccccc3)cc2)cc1CSCC(=O)O	/	-22	13	62*	/	/	38*	54*	10	10
O=C1C2C3c4ccccc4C(c4ccccc43)C2C(=O)N1c1ccncc1 (centres undefined)	/	-2	1	20	/	/	/	/	/	/
COc1cc(/C=C/C(=O)NNc2c(F)c(F)cc(F)c2F)ccc1OC(F)F	30	-2	/	/	-17	-9	/	/	/	/
CC(=NO)C1CCC2C3CCC4CC(=NO)CCC4(C)C3C(C)(O)CC12C (centres undefined)	/	/	15	77*	/	/	29*	52*	17*	18
Cc1ccc(C)c(OCCC(=O)OCC(=O)NCCNC(=O)COC(=O)CCOc2cc(C)ccc2C)c1	13	/	20	87*	12	0	48*	68*	16*	18
CCN(C(=O)c1cc2c(s1)-c1ccccc1S(=O)(=O)C2)c1cc(OC)ccc1OC	-3	0	1	-3	-27	-6	/	/	/	/
O=C1N[C@@H](Cc2ccccc2)COC(=O)[C@H](Cc2ccc(F)cc2)CC/C=C/C[C@H]1CC(=O)N(CCO)Cc1ccccc1	4	/	27	66*	4	-2	17	26	5	4
O=C(CN1C(=O)NC2(CCCC2)C1=O)Nc1nc(-c2ccc(F)cc2)cs1	31	-3	24	51*	-34	-33	23*	33	10	17
CC(C)C(C)(C#N)NC(=O)CN1C(=O)NC2(CCCc3ccccc32)C1=O (centres undefined)	0	-13	1	-11	10	-2	/	/	/	/
COc1ccc(CC(=O)Nc2cccc(-c3nnc(-c4ccccc4)o3)c2)cc1OC	/	-17	29	71*	/	/	57*	73*	18*	17
Cc1cccn2cc(-c3ccc4c(c3)NC(=O)CO4)nc12	36	-6	0	-3	-7	-10	/	/	/	/
Cn1nnc(NCc2cc(Br)ccc2OCc2cccs2)n1	0	0	6	-12	11	-13	/	/	/	/
CN(C)S(=O)(=O)c1cccc(C(=O)OCC(=O)c2ccc3c(c2)NC(=O)CO3)c1	14	-6	34	66*	-14	-4	28*	47	13*	12
